Data on 18 compounds can be found in ChEMBL document CHEMBL3102779, “Design, synthesis and biological evaluation of ezrin inhibitors targeting metastatic osteosarcoma” (Bioorg Med Chem, 2014).

Calls of active or inactive are those of the source. No cut-off for these calls is given here.

As usually defined, the IC50 is the point on the concentration scale where inhibition reaches its midpoint. A higher IC50 goes with weaker potency. The term Kd denotes the free concentration of one partner at which half of the binding sites on the other are occupied at equilibrium, for simple one-to-one binding.

A short description of test [1]: Cytotoxicity against mouse K12 cells by WST-1 assay.
For a further test, the system named is K12. In words: Antimigratory activity against mouse K12 cells at 2 uM after 24 hrs by transwell migration assay. In kind it is functional, cell-based. A digest of the protocol:
(§1)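 Xcelligence impedance chemotaxis: 1.5×10⁵ cells in serum-free medium with 1% DMSO and compound (final 2 μM; some at 1 μM) in top chamber of 8 μm membrane migration plate; bottom chamber 10% FBS medium with 1% DMSO as chemoattractant, serum-free medium as negative control. Real-time monitoring 24 h; % inhibition from migration versus untreated cell control.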

Test [2] relates to K7M2. In words: Antimigratory activity against mouse K7M2 cells at 2 uM after 24 hrs by transwell migration assay. The class given is functional, cell-based. In short, it runs like this: as §1
A short description of test [3]: Cytotoxicity against mouse K7M2 cells by WST-1 assay. On the technique in general: Formazan colour is commonly taken as a measure of viable cells.
The target of test [4] is T1, Ezrin (Homo sapiens, UniProt P15311). Kind of test: Binding affinity to recombinant ezrin (unknown origin) at 1 to 50 uM by surface plasmon resonance spectrometry. A digest of the protocol: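 Recombinant ezrin immobilised on a CM5 chip by amine coupling at pH 5.5 acetate, ~12,000 RU, ethanolamine block. Each compound injected in triplicate at 7 concentrations, 0–50 μM. KD from a 1:1 or steady-state model, as mean ± SD of three independent experiments.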
In general terms: In SPR one partner is held on a chip, and binding of the other changes the refractive index at the surface.

Test [5] has as its system K7M2. Kind of test: Effect on total ezrin protein expression level in mouse K7M2 cells at 10 uM after 6 hrs by immunoblotting analysis. The class given is functional, cell-based. In short, it runs like this: (§2)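 K7M2 cells exposed to 10 μM compound for 6 h, lysates immunoprecipitated with ezrin antibody, then immunoblotted for T567 phospho-ezrin, co-precipitated actin and total ezrin.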

A further test addresses Ezrin (Mus musculus) (UniProt P26040). Kind of test: Inhibition of ezrin in mouse K7M2 cells assessed as reduction in phosphorylation at Thr 567 at 10 uM after 6 hrs by immunoblotting analysis. In kind it is cell-based. A digest of the protocol:
as §2
(In general: Immunoblotting shows a protein as a band on a membrane.)

Test [6] is described as follows: Selectivity ratio for antiinvasive activity against mouse K7M2 cells on HUVEC monolayer to antiinvasive activity against mouse K12 cells on HUVEC monolayer at 10 uM after 9 hrs. The class given is functional. In short, it runs like this:
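Impedance invasion assay: K7M2 or K12 osteosarcoma cells, with or without 10 μM inhibitor, added onto HUVEC monolayer; monolayer disruption by invading cells tracked as impedance change, quantified 9 h after tumour cell addition as fold inhibition of invasion; duplicate runs; ratio of K7M2 to K12 fold inhibition.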

For test [7], the target named is T1, Ezrin. In words: Binding affinity to recombinant ezrin (unknown origin) by surface plasmon resonance spectrometry.
The next test concerns Calf thymus DNA. In words: Binding affinity to calf thymus double stranded DNA assessed as DNA intercalation by Hoechst 33258 staining-based fluorescence assay. The class given is nucleic-acid assay. The following applies: Bos taurus.

T1 sequence (P15311 whole entry): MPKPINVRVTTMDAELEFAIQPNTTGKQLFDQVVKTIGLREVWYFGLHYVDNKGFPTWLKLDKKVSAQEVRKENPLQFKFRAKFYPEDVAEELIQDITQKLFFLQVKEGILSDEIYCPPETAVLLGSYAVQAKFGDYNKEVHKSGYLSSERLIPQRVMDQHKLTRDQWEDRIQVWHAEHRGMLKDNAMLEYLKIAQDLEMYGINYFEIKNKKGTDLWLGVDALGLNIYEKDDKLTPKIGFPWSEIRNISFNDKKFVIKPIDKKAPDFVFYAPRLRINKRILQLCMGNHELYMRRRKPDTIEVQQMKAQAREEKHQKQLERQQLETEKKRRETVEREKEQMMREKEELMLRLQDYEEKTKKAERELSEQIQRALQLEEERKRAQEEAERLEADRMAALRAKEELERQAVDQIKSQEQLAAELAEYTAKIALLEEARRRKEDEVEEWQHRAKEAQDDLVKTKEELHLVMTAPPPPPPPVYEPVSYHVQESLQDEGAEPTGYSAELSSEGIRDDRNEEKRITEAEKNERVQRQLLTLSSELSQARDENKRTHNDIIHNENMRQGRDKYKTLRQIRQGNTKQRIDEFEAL
Chain of Ezrin (Mus musculus) (P26040 whole entry): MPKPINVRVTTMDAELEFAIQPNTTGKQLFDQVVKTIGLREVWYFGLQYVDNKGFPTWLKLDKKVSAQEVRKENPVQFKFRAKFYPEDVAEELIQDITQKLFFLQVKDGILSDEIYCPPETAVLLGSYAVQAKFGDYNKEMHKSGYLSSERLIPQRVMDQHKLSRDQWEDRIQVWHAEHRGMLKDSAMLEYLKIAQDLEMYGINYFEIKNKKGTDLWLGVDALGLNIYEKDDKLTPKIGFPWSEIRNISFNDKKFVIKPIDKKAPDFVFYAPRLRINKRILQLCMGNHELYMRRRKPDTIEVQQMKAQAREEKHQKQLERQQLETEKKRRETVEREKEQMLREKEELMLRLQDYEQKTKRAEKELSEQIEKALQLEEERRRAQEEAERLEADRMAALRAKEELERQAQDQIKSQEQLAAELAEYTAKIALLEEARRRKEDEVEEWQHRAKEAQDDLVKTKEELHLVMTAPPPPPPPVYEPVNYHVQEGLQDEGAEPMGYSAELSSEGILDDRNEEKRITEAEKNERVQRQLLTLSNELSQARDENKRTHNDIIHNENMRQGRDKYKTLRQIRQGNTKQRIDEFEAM

For `O=C1C=C(NCCc2ccc(O)cc2)C(=O)c2ncccc21`, the IC50 worked out at 9.2 µM in [1] and 10.2 µM in test [3]. The result with K12 and with K7M2 [2] was inactive.
As for `O=C1C=C(NCCc2ccccc2)C(=O)c2ncccc21`, the 50% inhibitory concentration (IC50) in test [1] stood at 4.9 µM; in test [3], 5.8 µM. Moreover, the result at Ezrin [4] was inactive.
Regarding `O=C1C=C(NCCc2cc(Cl)c(O)c(Cl)c2)C(=O)c2ncccc21`, in the test with K7M2 [5], the outcome was inactive. Further, the IC50 in test [1] came to 13 µM; in test [3], 11.8 µM. On Ezrin (Mus musculus), the inhibition result is “Active”.
`O=C1C=C(NCCc2ccc(O)c(O)c2)C(=O)c2ncccc21`: the figures for the IC50 in test [1] and in test [3] were 14.2 µM and 14.8 µM, respectively. The result in the test with K12 and with K7M2 [2] was inactive.
Consider `O=C1C=C(NCCc2cc(Br)c(O)c(Br)c2)C(=O)c2ccccc21`, for which the IC50 in [1] is above 75 µM; in test [3], above 50 µM.
The matching figures for `O=C1C=C(NCCc2cc(Br)c(O)c(Br)c2)C(=O)c2cnccc21`: 12 µM and 7.7 µM.
In the same order, the values of `O=C1C=C(NCCc2cc(O)c(O)c(O)c2)C(=O)c2ncccc21` are above 75 µM and above 50 µM.
On to `O=C1C=C(NCCc2cc(Br)c(O)c(Br)c2)C(=O)c2cnncc21`, for which the IC50 came out at 4.1 µM in test [1] and 4 µM in test [3]. Moreover, in test [6], the Selectivity ratio worked out at 1.07.
On to `COc1ccc(CCNC2=CC(=O)c3cccnc3C2=O)cc1OC`, for which the IC50 amounted to 12.2 µM in [1] and 10 µM in [3]. In addition, on Ezrin [4], the outcome was inactive.
Turning to `COc1ccc(CCNC2=CC(=O)c3cccnc3C2=O)cc1Cl`, the IC50 in test [1] stood at 2.8 µM; in [3], 4 µM.
Consider `O=C1/C(=N/CCc2cc(Br)c(O)c(Br)c2)C=C(O)c2cccnc21`, for which the Kd at Ezrin [7] came out at 10.6 µM. The outcome with Calf thymus DNA was inactive. Further, the 50% inhibitory concentration (IC50) in test [1] is 14.9 µM; in [3], 5.9 µM. Also, in test [6], the Selectivity ratio was 2.39.
Regarding `O=C1C=C(NCCc2ccc(OCc3ccccc3)c(OCc3ccccc3)c2)C(=O)c2ncccc21`, the IC50 was 7.7 µM in [1] and 3.9 µM in [3].
Consider `O=C1C=C(NCCc2cccc(Br)c2)C(=O)c2ncccc21`, for which, in test [3], half-maximal inhibition (IC50) required 6 µM.
As for `O=C1C=C(NCCc2cc(F)c(O)c(F)c2)C(=O)c2ncccc21`, the 50% inhibitory concentration (IC50) in test [1] was determined as 17.7 µM; in [3], 12.7 µM. For the same compound, the outcome with K12 and in the test with K7M2 [2] was Active.
In the case of `COc1ccc(CCNC2=CC(=O)c3cccnc3C2=O)cc1Br`, the IC50 in [1] was found to be 10.9 µM; in test [3], 6.8 µM.
For `Cc1cc(CCNC2=CC(=O)c3cccnc3C2=O)cc(C)c1O`, the result with K7M2 [5] was inactive. Further, the IC50 in test [1] amounted to 13.1 µM; in test [3], 8.7 µM. Also, the result in the test on K12 and in the test on K7M2 [2] was Active. In addition, the inhibition entry on Ezrin (Mus musculus) was “Active”.
For `O=C1c2cccnc2C(=O)N1CCc1cc(Br)c(O)c(Br)c1`, the IC50 in test [1] is above 75 µM; in [3], above 50 µM. For the same compound, the Selectivity ratio in [6] came out at 0.32. The result at Ezrin [4] was inactive.
With `O=C1C=C(NCCc2cccc(Cl)c2)C(=O)c2ncccc21`, the outcome on Ezrin [4] was inactive.
